# According to PMC10586521 (Journal of medicinal chemistry, 2023):
# Key:
# Assay type in all cases: cell-based
# [1] = test system: HCT116 tumor cells; assay: qRT-PCR splice modulation, overall profile over the gene panel in HCT116 cells; conditions: HCT116, 24 h, 100, 250 and 500 nM
# [2] = test system: PLK-1; assay: qRT-PCR splice modulation, PLK-1 exon skipping/expression in HCT116 cells; conditions: for PLK-1 expression/splicing: HCT116, 24 h, 100-500 nM; for effect on exon 3 inclusion in PLK-1: HCT116, 4 h, ~20 times GI50
# Procedure, shortened: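 HCT116 (ATCC, mycoplasma-tested, ≤5 passages) in supplemented McCoy's 5a with 0.5% DMSO, exposed 4 h or 24 h (100, 250, 500 nM); untreated control. Total RNA isolated, 1 μg DNase I-treated, cDNA made; qPCR on 5 ng cDNA with primers for intron retention/exon skipping. Cycling: 95 °C 10 min; 40× (95 °C 30 s, 55 °C 60 s, 72 °C 60 s). 2−ΔΔCT vs GAPDH, untreated set to 1.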
# [3] = test system: HCT116 colorectal carcinoma cells; assay: MTS cell viability / cell growth inhibition assay in HCT116 cells; conditions: for GI50: Homo sapiens, HCT-116, 72 h; for fold loss in cell growth inhibitory activity (GI50) compared to 1 / fold less effective (GI50) compared to 17S-FD-895: HCT116 cells, 72 h; for fold loss in cell growth inhibitory activity (GI50) compared to 1: relative to FD-895 (1); for fold less effective (GI50) compared to 17S-FD-895: comparator printed as 17S-FD-895 (1a); for fold loss in activity: comparator not stated, side chain terminus modification
# [4] = test system: SF2; assay: qRT-PCR, SF2 RNA expression in HCT116 cells; conditions: for down regulation of SF2 expression: HCT116, 4 h, ~20 times GI50; for SF2 expression: HCT116, 24 h, 100-500 nM
# [5] = test system: SF3B2; assay: qRT-PCR splice modulation, SF3B2 intron retention in HCT116 cells
# [6] = test system: SF3A1; assay: qRT-PCR splice modulation, SF3A1 intron retention in HCT116 cells; conditions: for SF3A1 intron 6 retention: HCT116, 4 h, ~20 times GI50, relative to 1; for SF3A1 intron retention: HCT116, 24 h, 100-500 nM, compared to 1
# [7] = test system: DNAJB1; assay: qRT-PCR splice modulation, DNAJB1 intron retention in HCT116 cells; conditions: for DNAJB1 intron 2 retention: HCT116, 4 h, ~20 times GI50, relative to 1; for DNAJB1 intron retention: HCT116, 24 h, 100-500 nM, compared to 1
# [8] = test system: SF3A3; assay: qRT-PCR splice modulation, SF3A3 intron retention in HCT116 cells; conditions: HCT116, 24 h, 100-500 nM, compared to 1
# Procedure, shortened: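 HCT116 cells (ATCC, mycoplasma-tested, ≤5 passages), supplemented McCoy's 5a with 0.5% DMSO, treated 24 h at 100, 250 or 500 nM; untreated cells as control. Total RNA extracted, 1 μg DNase I-treated, converted to cDNA; qPCR on 5 ng cDNA using intron-retention primers, 95 °C 10 min then 40 cycles 95/55/72 °C. Levels by 2−ΔΔCT relative to GAPDH, untreated = 1.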
# [9] = test system: AURKA; assay: qRT-PCR splice modulation, AURKA exon skipping/expression in HCT116 cells; conditions: HCT116, 24 h, 100-500 nM
# [10] = HCT116, 4 h, ~20 times GI50, compared to 1
# [11] = HCT116, 24 h, 100-500 nM, compared to 1
compound,measurement,setting,value
"CC[C@H](OC)[C@@H](C)[C@H]1O[C@@H]1[C@H](O)[C@H](C)/C=C/C=C(\C)[C@H]1OC(=O)C[C@H](O)CC[C@@](C)(O)[C@@H](OC(C)=O)/C=C/[C@@H]1C [Compound 1, FD-895]",overall splicing activity over the genes tested,[1],altered the splicing of nearly all genes tested
same,PLK-1 expression/splicing,[2],weak efficacy
same,GI50,[3],< 0.01 µM
same,down regulation of SF2 expression,[4],highest efficacy
same,SF2 expression,[4],weak efficacy
"CC[C@H](OC)[C@@H](C)[C@H]1O[C@@H]1[C@H](O)[C@H](C)/C=C/C=C(\C)[C@H]1OC(=O)C[C@@H](O)CC[C@@](C)(O)[C@@H](OC(C)=O)/C=C/[C@@H]1C [Compound 1a, 3S-FD-895]",SF3B2 intron retention,[5]; [10],improved efficacy
same,effect on exon 3 inclusion in PLK-1,[2],most potent effect
same,SF3A1 intron 6 retention,[6],more effective than 1
same,GI50,[3],< 0.01 µM
same,DNAJB1 intron 2 retention,[7],highest level of intron retention
"CC[C@H](OC)[C@@H](C)[C@H]1O[C@@H]1[C@H](O)[C@H](C)/C=C/C=C(\C)[C@H]1OC(=O)C[C@H](O)CC[C@@](C)(O)[C@H](OC(C)=O)/C=C/[C@@H]1C [Compound 1b, 7R-FD-895]",overall splicing activity over the genes tested,[1],loss of splicing activity
same,effect on exon 3 inclusion in PLK-1,[2],most potent effect
same,fold loss in cell growth inhibitory activity (GI50) compared to 1,[3],300 fold
"CC[C@H](OC)[C@@H](C)[C@H]1O[C@@H]1[C@H](O)[C@H](C)/C=C/C=C(\C)[C@@H]1OC(=O)C[C@H](O)CC[C@@](C)(O)[C@@H](OC(C)=O)/C=C/[C@H]1C [Compound 1c, 10R,11R-FD-895]",fold loss in cell growth inhibitory activity (GI50) compared to 1,[3],"21,700 fold"
"CC[C@H](OC)[C@@H](C)[C@H]1O[C@@H]1[C@@H](O)[C@H](C)/C=C/C=C(\C)[C@H]1OC(=O)C[C@H](O)CC[C@@](C)(O)[C@@H](OC(C)=O)/C=C/[C@@H]1C [Compound 1d, 17S-FD-895]",SF3B2 intron retention,[5]; [11],dose dependent-increase intron retention
same,PLK-1 expression/splicing,[2],decreased effect
same,SF3A1 intron retention,[6],dose dependent-increase intron retention
same,GI50,[3],< 0.01 µM
same,DNAJB1 intron retention,[7],decreased level of intron retention
same,SF2 expression,[4],decreased effect
"CC[C@H](OC)[C@@H](C)[C@H]1O[C@@H]1[C@H](OC)[C@H](C)/C=C/C=C(\C)[C@H]1OC(=O)C[C@H](O)CC[C@@](C)(O)[C@@H](OC(C)=O)/C=C/[C@@H]1C [Compound 1e, 17-methoxy-FD-895]",SF3B2 intron retention,[5]; [10],improved efficacy
same,overall splicing activity over the genes tested,[1],comparable or slightly reduced splice modulatory activity
same,SF3A1 intron 6 retention,[6],more effective than 1
same,DNAJB1 intron 2 retention,[7],highest level of intron retention
"CC[C@H](OC)[C@@H](C)[C@H]1O[C@@H]1[C@@H](OC)[C@H](C)/C=C/C=C(\C)[C@H]1OC(=O)C[C@H](O)CC[C@@](C)(O)[C@@H](OC(C)=O)/C=C/[C@@H]1C [Compound 1f, 17-methoxy-17S-FD-895]",SF3A1 intron 6 retention,[6],more effective than 1
same,fold loss in cell growth inhibitory activity (GI50) compared to 1,[3],21 fold
"CC[C@H](OC)[C@@H](C)[C@H]1O[C@@H]1[C@@H](O)[C@H](C)/C=C/C=C(\C)[C@H]1OC(=O)C[C@@H](O)CC[C@@](C)(O)[C@@H](OC(C)=O)/C=C/[C@@H]1C [Compound 1g, 3S,17S-FD-895]",SF3B2 intron retention,[5]; [10],improved efficacy
same,SF3B2 intron retention,[5]; [11],expected loss in intron retention
same,SF3A3 intron retention,[8],comparable intron retention
same,PLK-1 expression/splicing,[2],reduced PLK-1 expression
same,SF3A1 intron retention,[6],expected loss in intron retention
same,fold less effective (GI50) compared to 17S-FD-895,[3],52 fold
same,fold loss in cell growth inhibitory activity (GI50) compared to 1,[3],75 fold
same,DNAJB1 intron 2 retention,[7],highest level of intron retention
same,DNAJB1 intron retention,[7],expected loss in intron retention
same,down regulation of SF2 expression,[4],highest efficacy
same,SF2 expression,[4],reduced ability to inhibit SF2 expression
"CC[C@H](OC)[C@@H](C)[C@H]1O[C@@H]1[C@@H](O)[C@H](C)/C=C/C=C(\C)[C@H]1OC(=O)C[C@H](O)CC[C@@](C)(O)[C@H](OC(C)=O)/C=C/[C@@H]1C [Compound 1h, 7R,17S-FD-895]",fold less effective (GI50) compared to 17S-FD-895,[3],318 fold
"CC[C@H](OC)[C@@H](C)[C@@H]1O[C@H]1[C@@H](O)[C@H](C)/C=C/C=C(\C)[C@H]1OC(=O)C[C@H](O)CC[C@@](C)(O)[C@@H](OC(C)=O)/C=C/[C@@H]1C [Compound 1i, 17S,18S,19S-FD-895]",overall splicing activity over the genes tested,[1],drastic reduction in splicing activity
same,PLK-1 expression/splicing,[2],increased the RNA expression
same,SF3A1 intron 6 retention,[6],more effective than 1
same,fold loss in activity,[3],100 fold
"CC[C@@H](OC)[C@H](C)[C@H]1O[C@@H]1[C@@H](O)[C@H](C)/C=C/C=C(\C)[C@H]1OC(=O)C[C@H](O)CC[C@@](C)(O)[C@@H](OC(C)=O)/C=C/[C@@H]1C [Compound 1j, 17S,20S,21R-FD-895]",AURKA expression,[9],reducing the expression of AURKA at 500 nM
same,overall splicing activity over the genes tested,[1],splicing profile comparable to 1i
same,SF3A1 intron 6 retention,[6],more effective than 1
same,fold loss in activity,[3],100 fold
